ATG4B inhibitor – inhibitors of human ATG4B cysteine protease | Q9Y4P1 | ATG4B cleavage of LC3-PLA2, NBD-HPC fluorescence, 1 h | inhibition, % at 8.33 µM | 340,000 tested, 0.51% active | AID 504462; in the data active = inhibition above about 40%
Target sequence (Q9Y4P1 whole entry, looked up): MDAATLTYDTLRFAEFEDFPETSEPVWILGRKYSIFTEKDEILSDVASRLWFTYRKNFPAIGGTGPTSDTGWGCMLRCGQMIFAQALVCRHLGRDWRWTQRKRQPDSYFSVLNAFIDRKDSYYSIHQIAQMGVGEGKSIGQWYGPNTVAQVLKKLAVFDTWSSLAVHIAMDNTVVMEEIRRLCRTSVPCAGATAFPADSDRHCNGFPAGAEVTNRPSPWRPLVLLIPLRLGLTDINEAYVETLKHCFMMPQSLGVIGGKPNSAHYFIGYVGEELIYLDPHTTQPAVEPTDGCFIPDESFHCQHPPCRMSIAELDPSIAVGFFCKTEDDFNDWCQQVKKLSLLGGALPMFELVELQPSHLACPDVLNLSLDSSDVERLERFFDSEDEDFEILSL
Fh CTSL1 inh – counter-screen for PFM18AAP inhibitors: inhibitors of F. hepatica cathepsin L1 | recombinant F. hepatica cathepsin L1, Z-Leu-Arg-MCA fluorescence | inhibition, % at 5.96 µM | 300,000 tested, 0.49% active | AID 1906;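 active = inhibition above the mean of all tested compounds plus 3 SD, set per screening campaign, cut at about 17% in these data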;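 note: 0% = plate median of test compound wells and 100% = 1 µM Z-Phe-Ala-diazomethylketone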
Diaph inh CS – diaphorase inhibition or chemical oxidation counter-screen. 190,000 tested, 0.69% active. inhibition, % at 20 µM. diaphorase resazurin-to-resorufin fluorescence, NADH, 16 min; bacterial (C. kluyveri) enzyme, not human. AID 1217;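 active = primary screen inhibition at 20 µM above a set limit, cut at about 50% in these data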;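 note: plate controls were DMSO with full reaction for no effect and wells lacking NADH for full effect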
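Assay system: diaphorase enzyme from Clostridium kluyveri. Quantity: enzyme working solution with 0.14 U/mL diaphorase. Schedule: reaction incubation of 16 min at room temperature. Technique: resorufin fluorescence, excitation 544 nm, emission 590 nm. Controls: No-NADH positive control and DMSO neutral control.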
Diaphorase act – diaphorase activation or chemical reduction counter-screen; AID 1229; activation factor at 20 µM; Diaphorase/resazurin coupled assay, resorufin fluorescence, 16 min; active compounds read high; 1 = vehicle wells, 0 = NADH-free wells; 190,000 tested, 0.005% active;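 active = diaphorase activity raised at least twofold by the compound at 20 µM; inactive = activation factor below 2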
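Test system: Clostridium kluyveri diaphorase, purified enzyme. Buffer or medium: 50 mM HEPES pH 7.4 buffer plus MgCl2 and Tween 20. Also added: 0.114 mM NADH and 0.1 mM resazurin, final amounts. Dosing: compound 20 µM once, DMSO 1%. Schedule: 16 min enzyme reaction, ambient temperature. Detection: fluorescence of resorufin, 544 nm excitation, 590 nm emission.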
HKDC1 inhibitor – HKDC1 (human) hexokinase inhibition. Q2TB90. recombinant HKDC1, G6PDH/diaphorase resazurin coupled fluorescence. inhibition, % at 20 µM. 340,000 tested, 0.16% active;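 active = inhibition above about 35% when tested at 20 µM, limit read from the data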;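 note: plate controls were DMSO wells with enzyme for no effect and DMSO wells lacking enzyme for full effect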
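Test system: Recombinant HKDC1 (HK5) hexokinase enzyme, produced in-house | Input: HKDC1 at 5 µg/mL | Buffer or medium: Tris pH 8.0 buffer with MgCl2, Tween-20, BSA, BME | Schedule: 90 min reaction incubation at room temperature, dark | Technique: Resazurin-to-resorufin fluorescence via G6PDH and diaphorase coupling, 525/613 nm | Controls: DMSO wells with and without enzyme mix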
Starred values were filed as active, the others as inactive; x = no result given; ! = repeats disagree. An excerpt weighted towards active compounds, which were near 1.4% of everything screened.

SMILES | ATG4B inhibitor | Fh CTSL1 inh | Diaph inh CS | Diaphorase act | HKDC1 inhibitor
O=C(NC1CCCC1)C(c1ccc(F)cc1)N(Cc1ccc(F)cc1)C(=O)CCl (stereo not given) | 5 | 51* | 10 | 0.9 | 1
COc1ccc([C@H]2CC(=O)C=C(c3cccc(C(C)C)c3)C2)cc1OC | -7 | x | x | x | 1
O=C(O)/C=C(/c1ccccc1)C(F)(F)F | -2 | x | x | x | -5
NC1=C(Br)C(=O)c2ccccc2C1=O | -7 | 35* | x | x | -11
NC(=O)c1ccc(N2CCN(c3ccccc3O)CC2)c([N+](=O)[O-])c1 | 33 | -1 | 20 | 0.8 | 2
C#CCCc1cscc1/C=[N+](\[O-])c1ccc(C(=O)OCC)cc1 | 3 | x | x | x | 1
CC1CCN(S(=O)(=O)c2ccc3c4c2CC(=O)N4CC(C)S3)CC1 (stereo not given) | -4 | 31* | x | x | 19
CCN1CCCC1CNC(=O)c1ccc2c(c1)N(Cc1ccccc1F)C(=O)c1ccccc1S2(=O)=O (stereo not given) | 3 | 52* | x | x | 0
COc1ccccc1-c1nnc(Sc2nc([N+](=O)[O-])nn2C)o1 | -3 | 77* | 13 | 0.9 | -12
Cc1cccc(-n2nc(C)c3c(C(=O)O)cc(-c4cccs4)nc32)c1 | 2 | 5 | 52* | 0.5 | -3
CCN(CC(=O)Nc1ccc(OC)cc1)C(=O)c1ccc(OCc2c(C)noc2C)cc1 | -9 | x | x | x | -7
CC1(C)CC(=O)C2=C(C1)OC1=C(C(=O)CC(C)(C)C1)C2c1ccc(O)cc1O | -6 | 5 | 32 | 0.7 | 11
CCOc1ccc(CNC(=S)NCc2ccc(OCC)cc2)cc1 | 0 | 1 | 9 | 0.9 | 7
Cc1ccc(OCCOCCN2CCN(C)CC2)c([N+](=O)[O-])c1 | -2 | 18* | 31 | 0.7 | -5
O=c1c2ccccc2nc(/C=C/c2ccccc2)n1CCCO | 1 | -1 | x | x | -1
Cc1ccc([N+](=O)[O-])cc1NC(=S)NCCc1ccccc1 | 11 | 58* | x | x | -4
CN(c1ccccc1)c1nccc(=O)[nH]1 | -3 | -3 | x | x | 3
CN1CCN(c2ccccc2NC(=O)c2ccc(F)cc2)CC1 | -1 | -1 | x | x | 0
O=C(COC(=O)c1ccc([N+](=O)[O-])s1)Nc1ccc(Cl)cn1 | 0 | 44* | 14 | 0.9 | 0
Cc1ccc(C(=O)NCCNC(=O)c2ccco2)cn1 | -3 | -1 | x | x | -6
Cc1cc(/C=C2\C(=N)N3N=C(c4ccco4)SC3=NC2=O)c(C)n1Cc1ccccc1 | 27 | 0 | x | x | 15
CCCc1cc(=O)[nH]c(SC(C)C(=O)N2c3ccccc3CC2C)n1 (stereo not given) | 7 | x | x | x | 4
O=C(c1cccs1)N1CCc2c([nH]c3ccccc23)C1c1ccccn1 (stereo not given) | -2 | -10 | 50* | 0.5 | 7
COc1cc([N+](=O)[O-])cc(/C=N/NC(=O)CC#N)c1O | x | x | 51* | 0.5 | x
O=C(O)CCCN1C(=O)/C(=C/C=C/c2ccco2)SC1=S | 52* | 0 | x | x | 20
SMILES | ATG4B inhibitor | Fh CTSL1 inh | Diaph inh CS | Diaphorase act | HKDC1 inhibitor
O[C@@H]([C@H](O)[C@H](O)CBr)[C@H](O)CBr | 7 | 26* | x | x | -1
Cc1ccccc1OCC(=O)OCC(=O)NCc1ccccc1 | 4 | x | x | x | 0
CCOc1cc2c(C#N)c(N3CCOCC3)nc(N)c2c(N)n1 | -3 | 0 | 64* | 0.4 | 6
N#CC(OC(=O)c1ccccc1)c1cccc([N+](=O)[O-])c1 (stereo not given) | -1 | x | x | x | -2
C/C=C\C=C/C(=O)Nc1cccc(C2=NOC3(C2)C[C@@H](C(N)=O)N(C(=O)[C@H]2CCC(=O)N2)C3)c1 (stereo not given in full) | -5 | 20* | x | x | -2
COc1ccc(CCN(Cc2ccccn2)C(=S)Nc2ccc(C)cc2)cc1OC | -2 | 1 | 21 | 0.8 | 3
NC(=S)N/N=C1\CCOc2ccc(Cl)cc21 | 0 | 63* | x | x | -3
O=c1nc(N2CCCC2)nc(N2CCCC2)[nH]1 | -3 | 0 | x | x | -3
O=[N+]([O-])c1ccccc1-c1ccc(C(=S)N2CCCC2)o1 | 1 | 4 | 53* | 0.5 | 4
COc1ccc(-n2nc(C(=O)N3CCC(N4CCCCC4)CC3)c3c4ccccc4n(C)c3c2=O)cc1 | -9 | 19* | x | x | -9
Cc1cc[n+](C2=C([O-])c3ccccc3C(=O)/C2=N\S(=O)(=O)c2cccs2)cc1C | -8 | 27* | 14 | 0.9 | 8
Oc1ccc(N=Cc2ccc(OCc3ccccc3)cc2)cc1 | 5 | 45* | 53* | 0.5 | 0
CCCN1C(=O)/C(=C2/C=Cc3ccccc3N2CC)SC1=S | -2 | 1 | 18 | 0.8 | 1
O=C(COC(=O)COc1cccc(F)c1)NCCC1=CCCCC1 | -6 | -10 | 4 | 1 | -9
C(=N\Nc1nc(-c2ccccc2)cs1)/c1ccco1 | 10 | -2 | 46 | 0.5 | -6
Cc1cc(/C=C2\SC(=S)NC2=O)c(C)n1-c1cccc(O)c1 | 17 | 2 | x | x | 6
Cc1ccc(C(=O)NC2(O)C(=O)c3ccccc3C2=O)cc1C | -6 | 58* | x | x | -11
Cc1ccc(C(=O)NC(=S)Nc2cccc3nsnc23)cc1 | -11 | -1 | 59* | 0.4 | 8
O=C1C2CC=C(Cl)CC2C(=O)N1CCc1ccccc1 (stereo not given) | 21 | 44* | 18 | 0.8 | -5
Cc1ccccc1NC1=C/C(=N\S(=O)(=O)c2cccs2)c2ccccc2C1=O | 95* | 94* | 24 | 0.8 | 63*
Clc1ccc2c(N/N=C/c3cccc(Br)c3)ccnc2c1 | 38 | 2 | -5 | 1 | 10
O=C(NC1CCCC1)C(c1ccccn1)N(C(=O)c1csnn1)c1ccc(F)cc1 (stereo not given) | -2 | -3 | x | x | -2
Cc1ccc(N2CCN(S(=O)(=O)c3ccc4oc(=O)ccc4c3)CC2)cc1Cl | -2 | 3 | x | x | -4
Cc1nc(N2CCCC2)c2nnn(Cc3ccccc3Cl)c2n1 | 12 | 18* | 18 | 0.8 | 5
COc1ccccc1/C=N/Nc1cc(N(C)C)nc(N(C)C)n1 | -12 | 2 | 53* | 0.5 | 3
O=C(CCl)Nc1nc(-c2ccco2)c(-c2ccco2)s1 | 5 | 21* | 65* | 0.3 | 25
CCC(=O)N(CCC(c1ccccc1)c1ccco1)Cc1cccs1 (stereo not given) | 8 | 38* | 4 | 1 | 1

Screening results (PubChem BioAssay)
